Measurements reported in ChEMBL document CHEMBL1156809, “Synthesis and anticonvulsant activities of (R)-N-(4'-substituted)benzyl 2-acetamido-3-methoxypropionamides” (J Med Chem, 2010).
The source made the active and inactive calls. The rule behind the calls is not given here.

Legend:
Mus musculus [1] = assay: Anticonvulsant activity in ip dosed albino CF1 mouse seizure model assessed as protection against hind limb extension by MES test; assay type: functional; conditions: albino CF1, Hindlimb
How it was run: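 Maximal electroshock seizure test run by the NINDS ASP (Stables and Kupferberg procedures). Compounds were given intraperitoneally to mice, and the ED50 for seizure protection is reported in mg/kg.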

Mus musculus [2] = assay: Anticonvulsant activity against subcutaneous metrazole-induced seizures in albino CF1 mouse at 300 mg/kg, ip after 0.5 hrs; assay type: functional, organism-based; set-up: dose 300 mg/kg
How it was run: (§1)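 Subcutaneous Metrazol seizure test under the NINDS ASP, using ip dosing to mice, typically at 300 mg/kg. Protection was assessed at 0.5 and 4 h.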

Rattus norvegicus [3] = assay: Anticonvulsant activity against subcutaneous metrazole-induced seizures in albino Sprague-Dawley rat at 300 mg/kg, ip after 0.5 hrs; assay type: functional, organism-based; set-up: dose 300 mg/kg
Mus musculus [4] = assay: Anticonvulsant activity against subcutaneous metrazole-induced seizures in albino CF1 mouse at 300 mg/kg, ip after 4 hrs; assay type: functional, organism-based; set-up: dose 300 mg/kg; how it was run: as §1
Rattus norvegicus [5] = assay: Anticonvulsant activity against subcutaneous metrazole-induced seizures in albino Sprague-Dawley rat at 300 mg/kg, ip after 4 hrs; assay type: functional, organism-based; set-up: dose 300 mg/kg
Rattus norvegicus [6] = assay: Anticonvulsant activity against in ip dosed albino Sprague-Dawley rat hippocampal kindled seizure model assessed as decrease in seizures after 0.5 hrs; assay type: functional; conditions: Hippocampus
How it was run: (§2)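 Rats were given compounds intraperitoneally in the rapid hippocampal kindling model under the NINDS ASP. Racine seizure score and after-discharge duration (sec) were recorded before and after dosing. Where determined, ED50 (mg/kg) is given with an interval.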

[7] = Neurological toxicity in ip dosed albino CF1 mouse assessed as neurological impairment by rotarod test; assay type: organism-based; conditions: in vivo
How it was run: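 Neurological impairment was measured with the rotorod test in mice dosed intraperitoneally. The median dose (TD50, mg/kg) was determined only for compounds with significant MES activity.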

Mus musculus [8] = assay: Protective index, ratio of TD50 for ip dosed albino CF1 mouse to ED50 for ip dosed albino CF1 mouse; assay type: functional
How it was run: (§3)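 Protective index was calculated as TD50/ED50 for the same species and route: mouse ip (rotorod TD50, MES ED50) and rat po.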

Rattus norvegicus [9] = assay: Anticonvulsant activity in po dosed albino Sprague-Dawley rat seizure model assessed as protection against hind limb extension by MES test; assay type: functional; conditions: Hindlimb
How it was run: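 MES seizure protection was tested in Sprague Dawley rats dosed orally, through the NINDS ASP. The ED50 is expressed in mg/kg.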

[10] = Behavioral toxicity in po dosed albino Sprague-Dawley rat; assay type: organism-based; conditions: in vivo
How it was run: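 Behavioral toxicity was recorded as observed effects in rats after oral administration, within the NINDS ASP screen.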

Rattus norvegicus [11] = assay: Protective index, ratio of TD50 for po dosed albino Sprague-Dawley rat to ED50 for po dosed albino Sprague-Dawley rat; assay type: functional; how it was run: as §3
Rattus norvegicus [12] = assay: Anticonvulsant activity against in ip dosed albino Sprague-Dawley rat hippocampal kindled seizure model assessed as after-discharge duration after 0.5 hrs; assay type: functional, Hippocampus; how it was run: as §2

With `CCCC(CCC)C(=O)[O-].[Na+]` [VALPROATE SODIUM] the ED50 (Mus musculus [1]) was 270 mg/kg, the Activity (Mus musculus [2]) was “inactive” and the Activity (Rattus norvegicus [3]) was “inactive”. For the same compound, the Activity (Mus musculus [4]) was “inactive”, the Activity (Rattus norvegicus [5]) was “inactive” and the ED50 (Rattus norvegicus [6]) was 210 mg/kg.
For `COC[C@@H](NC(C)=O)C(=O)NCc1ccc(I)cc1`, the ED50 (Mus musculus [1]) was 16 mg/kg, the TD50 [7] was 41 mg/kg and the PI (Mus musculus [8]) was 2.6. For the same compound, the ED50 (Rattus norvegicus [9]) was 12 mg/kg, the TD50 [10] was > 500 mg/kg and the PI (Rattus norvegicus [11]) was >43. The Activity (Mus musculus [2]) was “inactive”, the Activity (Rattus norvegicus [3]) was “inactive” and the Activity (Mus musculus [4]) was “inactive”. The Activity (Rattus norvegicus [5]) was “inactive”, the ED50 (Rattus norvegicus [6]) was 12 mg/kg and the Time (Rattus norvegicus [12]) was 0 s.
In the case of `COC[C@@H](NC(C)=O)C(=O)NCc1ccc(N=[N+]=[N-])cc1`, the ED50 (Mus musculus [1]) is reported as 8.4 mg/kg, the TD50 [10] is reported as > 250 mg/kg and the PI (Rattus norvegicus [11]) is reported as >64. The Activity (Mus musculus [2]) was “inactive”, the Activity (Rattus norvegicus [3]) was “inactive” and the Activity (Mus musculus [4]) was “inactive”. For the same compound, the Activity (Rattus norvegicus [5]) was “inactive”, the ED50 (Rattus norvegicus [6]) was 6 mg/kg and the Time (Rattus norvegicus [12]) was 0 s.
In the case of `COCc1ccc(CNC(=O)[C@@H](COC)NC(C)=O)cc1`, the ED50 (Mus musculus [1]) is reported as 73 mg/kg, the PI (Mus musculus [8]) is reported as 2.3 and the TD50 [10] is reported as > 500 mg/kg. For the same compound, the PI (Rattus norvegicus [11]) was >11, the Activity (Mus musculus [2]) was “inactive” and the Activity (Rattus norvegicus [3]) was “inactive”. For the same compound, the Activity (Mus musculus [4]) was “inactive”, the Activity (Rattus norvegicus [5]) was “inactive” and the ED50 (Rattus norvegicus [6]) was 87 mg/kg. The Time (Rattus norvegicus [12]) was 12 s.
